Series [1] concerns the target T1, Toll-like receptor 8 (Homo sapiens, UniProt Q9NR97).
T1 sequence (Q9NR97 whole entry): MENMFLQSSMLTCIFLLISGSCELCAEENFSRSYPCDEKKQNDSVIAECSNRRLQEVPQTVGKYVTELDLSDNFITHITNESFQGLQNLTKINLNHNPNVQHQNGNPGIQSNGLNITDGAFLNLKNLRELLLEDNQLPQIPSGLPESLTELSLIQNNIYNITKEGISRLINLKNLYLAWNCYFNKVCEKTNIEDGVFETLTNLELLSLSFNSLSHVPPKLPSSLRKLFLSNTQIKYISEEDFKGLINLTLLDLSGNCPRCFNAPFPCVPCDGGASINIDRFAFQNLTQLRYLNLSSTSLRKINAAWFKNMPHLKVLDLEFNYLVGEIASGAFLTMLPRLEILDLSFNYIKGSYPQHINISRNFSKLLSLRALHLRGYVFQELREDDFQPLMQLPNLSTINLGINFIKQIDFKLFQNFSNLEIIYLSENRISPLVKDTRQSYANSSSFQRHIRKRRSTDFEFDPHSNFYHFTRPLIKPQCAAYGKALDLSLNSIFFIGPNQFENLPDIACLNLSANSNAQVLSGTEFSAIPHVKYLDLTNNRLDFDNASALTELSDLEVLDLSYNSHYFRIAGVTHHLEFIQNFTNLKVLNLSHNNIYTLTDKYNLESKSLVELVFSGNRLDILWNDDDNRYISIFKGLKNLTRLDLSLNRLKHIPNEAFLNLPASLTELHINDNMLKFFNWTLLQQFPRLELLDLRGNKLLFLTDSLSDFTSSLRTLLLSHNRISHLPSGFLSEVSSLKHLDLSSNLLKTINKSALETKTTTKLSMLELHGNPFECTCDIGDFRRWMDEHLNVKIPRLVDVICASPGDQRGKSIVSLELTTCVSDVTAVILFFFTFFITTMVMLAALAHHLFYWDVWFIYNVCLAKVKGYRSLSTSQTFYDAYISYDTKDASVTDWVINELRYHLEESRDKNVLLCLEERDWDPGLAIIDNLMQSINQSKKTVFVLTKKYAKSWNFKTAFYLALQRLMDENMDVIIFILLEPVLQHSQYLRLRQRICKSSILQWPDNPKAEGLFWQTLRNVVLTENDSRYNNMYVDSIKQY
In words: Agonist activity at human TLR8 expressed in HEK293 cells assessed as induction of receptor activation incubated for 6 hrs by NF-kappaB-luciferase reporter gene assay. Type of series: cell-based. The note with it: hek293, 6 h. Put shortly: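 HEK293 cells transiently transfected overnight at 37°C with CMV-TLR8 plasmid (wild type or dLRR2 mutant) plus NFκB-luc reporter, then exposed to compound for 6 h at 37°C, 5% CO₂. Luciferase read-out. Quadruplicate dose-response. LEC is the concentration giving an effect at least two-fold above the assay SD, averaged over two or more independent experiments.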

The target of series [2] is T2, Toll-like receptor 7 (Homo sapiens) (UniProt Q9NYK1).
T2 sequence (whole entry): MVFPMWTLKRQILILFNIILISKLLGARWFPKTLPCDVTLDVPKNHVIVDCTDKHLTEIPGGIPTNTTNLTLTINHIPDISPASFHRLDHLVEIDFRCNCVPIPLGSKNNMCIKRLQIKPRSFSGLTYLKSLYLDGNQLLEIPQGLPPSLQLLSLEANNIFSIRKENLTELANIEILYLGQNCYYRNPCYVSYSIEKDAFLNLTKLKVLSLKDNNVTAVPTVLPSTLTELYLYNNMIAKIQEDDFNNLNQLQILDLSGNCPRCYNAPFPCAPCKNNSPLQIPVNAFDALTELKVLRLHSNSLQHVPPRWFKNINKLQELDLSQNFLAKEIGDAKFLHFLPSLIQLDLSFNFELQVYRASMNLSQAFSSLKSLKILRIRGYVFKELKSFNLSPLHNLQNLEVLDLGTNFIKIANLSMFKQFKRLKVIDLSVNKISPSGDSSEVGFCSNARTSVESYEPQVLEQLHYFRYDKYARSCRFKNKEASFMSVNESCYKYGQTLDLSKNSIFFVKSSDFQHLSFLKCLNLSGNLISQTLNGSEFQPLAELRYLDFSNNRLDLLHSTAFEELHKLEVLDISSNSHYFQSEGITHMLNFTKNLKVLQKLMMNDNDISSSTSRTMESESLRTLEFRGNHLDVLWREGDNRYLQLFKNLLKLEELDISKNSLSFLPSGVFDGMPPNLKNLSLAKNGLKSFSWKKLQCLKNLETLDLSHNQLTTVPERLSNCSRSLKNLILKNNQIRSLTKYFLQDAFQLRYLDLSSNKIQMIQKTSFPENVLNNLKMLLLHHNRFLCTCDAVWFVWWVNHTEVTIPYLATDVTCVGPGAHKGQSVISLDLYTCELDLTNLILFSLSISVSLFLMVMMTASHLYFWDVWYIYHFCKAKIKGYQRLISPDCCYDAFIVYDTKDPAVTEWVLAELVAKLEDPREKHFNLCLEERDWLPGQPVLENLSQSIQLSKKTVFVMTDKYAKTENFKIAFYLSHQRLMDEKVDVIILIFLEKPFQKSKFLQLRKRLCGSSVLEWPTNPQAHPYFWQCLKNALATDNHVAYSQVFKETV
Briefly: Agonist activity at TLR7 in human PBMC assessed as suppression of HCV replicon replication in human HuH7 luc/neo cells harboring RNA encoding bicistronic expression construct comprising wild type HCV type 1b NS3-NS5B regions exposed to conditioned media from compound treated PBMCs by luciferase reporter gene assay. The format is cell-based. Summed up: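 PBMCs from buffy coats of at least two donors (Ficoll), in RPMI with 10% human AB serum, 2 x 10^5 cells/well, incubated overnight with compound. Supernatant transferred onto Huh7-luc/neo replicon cells plated the day before (2.2 x 10^3/well). Luciferase read after 24 h. EC50 is the concentration applied to PBMCs giving 50% luciferase reduction. Recombinant IFN-α2a standard.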
Background: A replicon is a self-replicating genome or part of one, used to study replication in cells.

The target in series [3] is T2, Toll-like receptor 7 (Homo sapiens). In words: Agonist activity at human TLR7 expressed in HEK293 cells assessed as induction of receptor activation incubated for 6 hrs by NF-kappaB-luciferase reporter gene assay. The format is cell-based. Summed up:
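HEK293 cells transiently transfected overnight with CMV-TLR7 (wild type or dLRR2 mutant) plus NFκB-luc plasmids. Seeded at 1.67 x 10^5 cells/mL onto compound in 4% DMSO (stock), 6 h at 37°C, 5% CO2, luciferase readout. Quadruplicate dose-response. LEC is the concentration giving an effect at least two-fold above assay SD. Values averaged over independent experiments where repeated.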

The nature of series [4]: Cytotoxic activity against HEK293 cells assessed as reduction in cell viability incubated for 6 hrs. Type of series: cell-based. The note with it: human. Summed up: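 HEK293 cells transfected with the CMV-TLR7 construct alone, treated with a compound dilution series for 6 h at 37°C, 5% CO₂. Viability read by ATP luminescence. Reported as CC50.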
The nature of series [5]: Metabolic stability in mouse liver microsomes assessed as drug metabolism after 15 mins at 1 uM. The note with it: read-out: Drug metabolism. The format is ADME, microsome. Put shortly: (§1)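 Compound at 1µM incubated with liver microsomes of the stated species. Percent of compound metabolized after 15 min.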
On the technique in general: Liver microsomes are vesicles of endoplasmic reticulum, rich in cytochrome P450 enzymes.

Series [6] in a line: Metabolic stability in human liver microsomes assessed as drug metabolism after 15 mins at 1 uM. The format is ADME, microsome. The note with it: read-out: Drug metabolism. Summed up: as §1

Broadly, the CC50 is the concentration giving 50% cytotoxicity.

As for `CCCCNc1nc(N)nc2cc(CN(C)C)ccc12`, the MEC in series [1] worked out at 0.04 µM; in series [2], 0.04 µM; in series [3] it was 0.2 µM. For the same compound, the CC50 at 6 h in series [4] was over 18 µM.

On to `CCCCCNc1nc(N)nc2ccccc12`, for which the results for the MEC in series [1], in series [2] and in series [3] were 0.1 µM, 0.04 µM and 0.06 µM, respectively. For the same compound, in series [4], the CC50 at 6 h is over 25 µM.

With `CCCCNc1nc(N)nc2ccc(CCc3ccccn3)cc12`, the MEC in series [1] stood at 0.3 µM; in series [2] it was 0.04 µM; in series [3] it was 0.1 µM. Moreover, in series [4], the CC50 at 6 h is over 18 µM.

Consider `CCCCNc1nc(N)nc2cccc(Cl)c12`, for which the MEC was 0.17 µM in series [2] and 1 µM in series [3]. Besides, the metabolised at 0.25 h, 1 µM in series [5] was 88%; in series [6], 99%. Moreover, the CC50 at 6 h in series [4] was over 25 µM.

`CCNc1nc(N)nc2ccccc12`: the MEC in series [1] turned out to be 0.77 µM; in series [2], 2.27 µM; in series [3], 3.07 µM. Further, in series [4], the CC50 at 6 h is over 25 µM.

With `CCCCNc1nc(N)nc2ccc(CCc3ccc(N(C)C)cc3)cc12`, the MEC in series [1] amounted to 0.5 µM; in series [2] it was 0.15 µM; in series [3] it was 0.2 µM. Besides, the CC50 at 6 h in series [4] was over 18 µM.

Take `CCCCNc1nc(N)nc2cc(OC)ccc12`: the MEC amounted to 0.3 µM in series [1], 0.15 µM in series [2] and 0.9 µM in series [3]. Besides, in series [4], the CC50 at 6 h was over 18 µM.

For `CCCCNc1nc(N)nc2c(F)cccc12`, the MEC in series [1] amounted to 0.3 µM; in series [2], 0.07 µM; in series [3], 0.2 µM. Also, the CC50 at 6 h in series [4] was over 18 µM.

Turning to `CCCCNc1nc(N)nc2cc(C(N)=O)ccc12`, the MEC was 2 µM in series [1], 0.15 µM in series [2] and 0.4 µM in series [3]. In addition, the CC50 at 6 h in series [4] was over 18 µM.

Turning to `CCCC(C)Nc1nc(N)nc2ccccc12` (centres undefined), the figures for the MEC in series [1], in series [2] and in series [3] were 0.17 µM, 0.1 µM and 0.71 µM, respectively. For the same compound, in series [4], the CC50 at 6 h is over 25 µM.

In the case of `CCCCNc1nc(N)nc2cccc(C(=O)N(C)C(C)C)c12`, the MEC in series [1] is over 25 µM; in series [2], 1.92 µM; in series [3], 5.62 µM. The CC50 at 6 h in series [4] was over 25 µM.

With `CC(C)CCNc1nc(N)nc2ccccc12`, the MEC is 2.11 µM in series [1], 1.5 µM in series [2] and over 25 µM in series [3]. For the same compound, the CC50 at 6 h in series [4] is over 25 µM.

Take `CNc1nc(N)nc2ccccc12`: the MEC in series [1] was 6.87 µM; in series [2], 8.88 µM; in series [3], 18.7 µM. Further, the CC50 at 6 h in series [4] is over 25 µM.

For the compound `CCCCNc1nc(N)nc2ccc(F)cc12`, the MEC turned out to be 0.1 µM in series [1], 0.11 µM in series [2] and 0.3 µM in series [3]. Besides, the CC50 at 6 h in series [4] was over 18 µM.

For `CCCCNc1nc(N)nc2ccc(C#N)cc12`, the MEC in series [1] was 7.1 µM; in series [2], 13.2 µM; in series [3], over 25 µM. Moreover, the CC50 at 6 h in series [4] was over 18 µM.

`CCCCNc1nc(N)nc2ccc(C(C)O)cc12` (centres undefined): the MEC worked out at 5.8 µM in series [1], 8.49 µM in series [2] and 12 µM in series [3]. In series [4], the CC50 at 6 h is over 18 µM.

Consider `CCCCNc1nc(N)nc2ccc(CO)cc12`, for which the values for the MEC in series [1], in series [2] and in series [3] were 0.2 µM, 0.14 µM and 0.9 µM, respectively. Besides, in series [4], the CC50 at 6 h is over 18 µM.

As for `CCCNc1nc(N)nc2ccccc12`, the MEC in series [1] was determined as 0.93 µM; in series [2], 0.67 µM; in series [3] it was 1.07 µM. The CC50 at 6 h in series [4] is over 25 µM.

Take `CCCCNc1nc(N)ncc1OCC`: the values for the MEC in series [1], in series [2] and in series [3] were 1.1 µM, 1.43 µM and 4.7 µM, respectively. Moreover, in series [4], the CC50 at 6 h was over 25 µM.

For the compound `CCCCNc1nc(N)nc2ccc(OC)cc12`, the MEC in series [1] was found to be 1.8 µM; in series [2] it was 2.44 µM; in series [3] it was 5.6 µM. The CC50 at 6 h in series [4] was over 18 µM.

Take `COCCCNc1nc(N)nc2ccccc12`: the figures for the MEC in series [1], in series [2] and in series [3] were 0.01 µM, 0.04 µM and 0.46 µM, respectively. In addition, the CC50 at 6 h in series [4] was over 25 µM.

With `CCCCNc1nc(N)nc2ccc(C(C)=O)cc12`, the MEC in series [1] is 1.9 µM; in series [2], 2.39 µM; in series [3], 6.1 µM. For the same compound, the CC50 at 6 h in series [4] was over 18 µM.

As to `CCCCNc1nc(N)nc2cc(F)c(F)cc12`, the MEC came to 0.1 µM in series [1], 0.26 µM in series [2] and 1.8 µM in series [3]. Further, the CC50 at 6 h in series [4] is over 18 µM.

Regarding `CCCCNc1nc(N)nc2cccc(CC3CCCC3)c12`, the MEC is over 25 µM in series [1], 0.09 µM in series [2] and 0.12 µM in series [3]. In addition, the CC50 at 6 h in series [4] was over 25 µM.

`CCCCNc1nc(N)nc2cc(OC)c(OC)cc12`: the figures for the MEC in series [1], in series [2] and in series [3] were 1.1 µM, 2.05 µM and 10 µM, respectively. Also, the CC50 at 6 h in series [4] is over 18 µM.

As to `CCCCNc1nc(N)nc2cc(CO)ccc12`, the values for the MEC in series [1], in series [2] and in series [3] were 0.1 µM, 0.05 µM and 0.1 µM, respectively. Besides, the CC50 at 6 h in series [4] is over 18 µM.

Consider `CCCCNc1nc(N)nc2cc(C(=O)N(C)C)ccc12`, for which the MEC came out at 0.5 µM in series [1], 0.06 µM in series [2] and 0.1 µM in series [3]. Moreover, the CC50 at 6 h in series [4] was over 18 µM.
